Compound activity deposited in PubChem BioAssay by several laboratories.
This is a sample that favours compounds with a hit; in the whole collection about 1.6% have one here.
Dynein transport – dynein cargo transport inhibition. z-score, hits read low. actives 0.47% (n = 220,000). AID 1381. 3617.4 mouse cells, GR-EGFP nuclear translocation imaging; test concentration mostly 20 µM; stimulated with dexamethasone, 1 µM; stronger effect = lower value;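 active = plate z-score of nuclear minus cytoplasmic receptor signal below a set negative limit, without overly bright fluorescence or cell loss, cut at about -3.5 in these data, passing the limit was not always enough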;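 note: z-score of nuclear minus cytoplasmic ring GR-EGFP intensity difference per well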
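Buffer or medium: tet-free medium with charcoal-stripped serum / Also added: dexamethasone agonist, 1.0 µM final, for 30 min / Timing: induction 48 h, compound 1 h, agonist 30 min / Measured by: high-content fluorescence imaging after fixation / Read-out: nuclear-to-cytoplasmic GR-EGFP distribution per well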
TLR4-MyD88 BLA – blocks binding of human TLR4 to MyD88; inhibition, % at 8.4 µM; O00206+Q99836; actives 0.18% (n = 200,000); HeLa CL3-4 TLR4/MyD88 BLA complementation, FRET ratio; AID 861; in the data active = inhibition above about 25%;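 note: 0% = vehicle and 100% = reference inhibitor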
ABHD5-PLIN5 inh – inhibitors of human ABHD5-perilipin-5 interaction; Q00G26+Q8WTS1; Split G. princeps luciferase complementation, luminescence, 4 h; inhibition, % at 4 µM; actives 0.78% (n = 360,000); AID 602281;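 active = inhibition above the mean inhibition across every tested compound plus 3 SD, cut at about 22% in these data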;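 note: 0% = DMSO only wells and the 100% control is not disclosed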
NOD2-RIPK2 inh – NOD2-RIPK2 protein interaction inhibition; O43353; CHO BLA complementation NOD2-RIPK2, CCF4 ratio; inhibition, % at 4.98 µM; actives 0.38% (n = 360,000); AID 624267; in the data active = inhibition above about 21%;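 note: 0% = vehicle only and 100% = reference blocker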
B2AR ag – activates human beta-2 adrenergic receptor causing internalization. response, % (no concentration beside the values). Am2.2-beta2AR cells, FAP receptor internalization, flow cytometry. P07550. actives 0.43% (n = 340,000). AID 504454;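 active = response above a set limit, near 3 SD of response in nonfluorescent compounds, cut at about 42% in these data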
TLR9-MyD88 inh – inhibitors of human TLR9-MyD88 binding | CHO BLA complementation TLR9-MyD88, CCF4 FRET ratio | inhibition, % at 4.98 µM | actives 0.21% (n = 340,000);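 active = inhibition above the mean over all tested compounds plus 3 SD, cut at about 21% in these data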;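 note: 0% = DMSO only wells and 100% = clavulanate BLA inhibitor control wells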
Dynein confirm – dynein cargo transport inhibition, confirmation. 3617.4 GR-EGFP nuclear translocation imaging, dexamethasone-induced. actives 69% (n = 1,000). AID 463116. calls only at 20 µM. shares compounds with Dynein transport;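 active = inhibition of receptor movement into the nucleus at or above a set limit in both runs, with normal cell brightness and cell count; inconclusive = limit reached in only one run, brightness and count normal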;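 note: dexamethasone at 1 µM final in well for 30 min; nuclear minus cytoplasmic GR-EGFP mean intensity difference in channel 2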
ABHD5 PLIN5 conf – ABHD5-PLIN5 interaction inhibition, confirmed; biochemical ABHD5-PLIN5 interaction, luminescence; AID 651612; actives 67% (n = 2,200); inhibition, % at 4 µM; shares compounds with ABHD5-PLIN5 inh; in the data active = inhibition above about 23%;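 note: 0% = DMSO vehicle wells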
HNF4 counter – HNF4 split-luciferase signal hit, counter-screen; shares compounds with ABHD5-PLIN5 inh; HNF4 dimerization, luminescence, biochemical; inhibition, % at 4 µM; actives 77% (n = 2,200); AID 651674;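 active = mean inhibition across replicate wells exceeding the computed hit threshold, cut at about 13% in these data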;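 note: light from luciferase halves that rejoin when HNF4 fusion proteins dimerize; 0% = DMSO only wells and the 100% control is not given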
Target sequence (P41235 whole entry, looked up, the tested form may be a part): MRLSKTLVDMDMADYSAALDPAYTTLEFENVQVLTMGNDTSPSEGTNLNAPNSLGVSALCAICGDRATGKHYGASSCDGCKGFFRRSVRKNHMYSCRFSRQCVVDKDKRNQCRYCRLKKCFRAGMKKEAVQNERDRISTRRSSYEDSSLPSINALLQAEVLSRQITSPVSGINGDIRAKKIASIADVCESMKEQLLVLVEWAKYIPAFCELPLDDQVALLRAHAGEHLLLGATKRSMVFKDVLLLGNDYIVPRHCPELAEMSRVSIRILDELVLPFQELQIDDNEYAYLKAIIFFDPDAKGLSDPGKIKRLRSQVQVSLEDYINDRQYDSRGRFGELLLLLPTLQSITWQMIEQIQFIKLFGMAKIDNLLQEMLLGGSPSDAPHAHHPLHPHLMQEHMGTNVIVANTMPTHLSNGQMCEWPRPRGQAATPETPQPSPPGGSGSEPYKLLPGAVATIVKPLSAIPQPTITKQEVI
* = called active by the depositor; i = inactive; ? = inconclusive; · = no result given; + = active, no number.

SMILES	Dynein transport	TLR4-MyD88 BLA	ABHD5-PLIN5 inh	NOD2-RIPK2 inh	B2AR ag	TLR9-MyD88 inh	Dynein confirm	ABHD5 PLIN5 conf	HNF4 counter
COc1ccc(Oc2ccc(/C=C/C(=O)c3ccc(O)cc3)cc2[N+](=O)[O-])cc1	-3.6*	-12	28*	-48	40	1	+	80*	65*
CC1(C(=O)NS(=O)(=O)Cc2cccc(Cl)c2)CCN1C(=O)c1cccc(F)c1 (configuration not stated)	·	·	0	4	·	·	·	·	·
Cc1cc(C)n2c(=O)c3ccc(Cl)cc3nc2c1C#N	0.5	1	2	-6	-8	0	·	·	·
C=CCSc1nc2ccccc2n1C(=O)/C=C/c1cc(OC)c(OC)c(OC)c1	-6*	-16	43*	2	86*	1	+	88*	72*
C=CS(=O)(=O)c1sc(Cl)c(N2CCOCC2)c1[N+](=O)[O-]	-4.3*	8	43*	-1	33	-4	+	100*	111*
CCOc1cc(C=C(C(=O)OC)C(=O)OC)ccc1OCc1ccc([N+](=O)[O-])cc1	-5.7*	-3	66*	21	6	1	+	96*	90*
COc1cc(/C=C/C(=O)c2ccc(F)cc2)cc(OC)c1OC	-4.7*	-15	38*	6	3	3	+	68*	53*
CNc1ccc(-c2cccc(C(=O)N3CCOCC3)c2)cn1	·	·	13	-1	·	·	·	·	·
CCCCNC1C(CC)C(CCC)C(C#N)(C#N)C1(C#N)C#N (configuration not stated)	-3.6*	-4	29*	3	21	1	+	64*	53*
O=c1c2nncn2c2cc(C(F)(F)F)ccc2n1CCNc1ncc(C(F)(F)F)cc1Cl	-1.1	·	0	0	-4	-3	·	·	·
CC(C(Sc1ccccc1N)c1ccccc1)[N+](=O)[O-] (configuration not stated)	-5.5*	·	27*	-5	33	-10	+	63*	77*
c1ccc(Cc2nnc(-c3ccccc3)o2)cc1	-1.6	-20	7	0	2	4	·	·	·
CN(Cc1ccccc1C#N)S(=O)(=O)c1cccs1	·	·	-12	-5	5	-6	·	·	·
COCCc1ccc(OC2(C)CCN(Cc3cccn3-c3nccs3)C2)cc1 (configuration not stated)	·	·	3	0	·	·	·	·	·
CC(=O)/C(=C/c1ccccc1)C(=O)Nc1ccccc1C	-6.7*	0	39*	-15	43*	2	+	86*	71*
O=C(/C=C/c1ccc(F)cc1)c1ccccc1Br	-5.7*	0	56*	3	13	7	+	96*	88*
CCOc1ccc2nc(N(CCN(C)C)C(=O)c3ccc4c(c3)CCCC4)sc2c1	·	·	7	-5	2	-16	·	·	·
COc1cc(OC)c(OC)cc1/C=C/c1cc(C(=O)O)c2ccccc2n1	-0.54	10	4	6	8	9	·	·	·
CC(C)C[C@H]1CN([C@@H](Cc2ccccc2)CN2CCC[C@H]2CN2C(=O)C(=O)NC[C@@H]2Cc2ccc(O)cc2)C(=O)C(=O)N1CC1CCCCCC1	·	·	3	9	·	·	·	·	·
COc1ccc(NC(=O)CSc2nnc3n2CCCCC3)cc1S(=O)(=O)N1CCOCC1	·	·	1	-6	-4	-10	·	·	·
COc1ccc(/C=C/C(=O)CC(O)(c2ccccc2)C(F)(F)F)cc1 (configuration not stated)	-3.8*	14	41*	8	7	-2	+	72*	53*
CCOc1cc(/C=C2/COc3ccccc3C2=O)ccc1OCC(=O)N(C)C	-3.6*	-10	25*	-2	13	-9	+	71*	67*
O=C(c1ccc(F)cc1)C(CN1CCOCC1)c1ccccc1 (configuration not stated)	-6.1*	17	38*	7	12	10	+	29*	99*
c1ccc2c(-c3cccc4nccn34)cncc2c1	·	·	2	5	·	·	·	·	·
CC1(C)CC(=O)/C(=C\c2cccc([N+](=O)[O-])c2)C(C)(C)N1	-3.6*	7	26*	6	12	-13	+	37*	44*
SMILES	Dynein transport	TLR4-MyD88 BLA	ABHD5-PLIN5 inh	NOD2-RIPK2 inh	B2AR ag	TLR9-MyD88 inh	Dynein confirm	ABHD5 PLIN5 conf	HNF4 counter
CCCCCCn1c(=O)n2n(c1=O)[C@@H]1CN(S(=O)(=O)c3ccc(C)cc3)C[C@]1(O)[C@@H](OC(=O)NCc1ccccc1F)C2	·	·	-12	-2	·	-5	·	·	·
C=C1C(=O)[C@@]23[C@H](O)C[C@@H]4C(C)(C)CC[C@H](O)[C@]4(C)[C@@H]2C[C@H](O)[C@@H]1[C@H]3O	-5.1*	-11	80*	-5	9	6	+	89*	99*
O=S(=O)(c1ccc(N=C2NN=C(c3cc(F)ccc3F)CS2)cc1)N1CCOCC1	-0.33	-8	12	-6	12	·	·	·	·
CC(=O)Nc1cccc(C(=O)/C=C/c2ccc(F)cc2)c1	-3.9*	-4	68*	11	54*	-1	+	88*	80*
N#Cc1ccc(/C=C/C(=O)c2cccnc2)cc1	-5*	13	82*	-4	1	11	+	92*	96*
O=[N+]([O-])/C=C/c1cn(Cc2ccc(F)cc2)c2ccccc12	-3.9*	-10	57*	2	41	13	+	92*	68*
COC(=O)c1cc(=O)n(-c2ccccc2)c(=Nc2ccccc2)s1	-3.9*	3	38*	-2	18	-1	+	57*	39*
COc1ccc(/C=N/NC(=O)c2cc3cc(OC)c(OC)cc3[nH]2)cc1	·	·	14	9	0	8	·	·	·
CCC(=O)Nc1ccc(/C=C(\C(C)=O)C(=O)c2ccccc2)cc1	-4.1*	·	28*	9	-3	-6	+	44*	51*
CCOC(=O)c1cc(OC(=O)Cc2ccc(OC)c(S(=O)(=O)N3CCOCC3)c2)cc(C(=O)OCC)c1	·	·	4	-2	·	-15	·	·	·
O=C(CCl)N(C/C=C/c1ccccc1)c1ccc2c(c1)OCCO2	-4*	0	25*	5	34	2	+	24*	29*
O=C1/C(=C/c2ccccc2[N+](=O)[O-])COc2ccccc21	-5.7*	14	58*	13	8	-4	+	79*	76*
